An excerpt weighted towards active compounds, which were near 5% of everything screened.
T cruzi repl: T. cruzi replication inhibition; T. cruzi beta-gal in NIH3T3, luminescence, 90 h; inhibition, % (concentration not given with the values); 300,000 tested, 1.4% active; AID 1885;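 active = mean inhibition across valid replicates above about 55%, limit read from the data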;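 note: signal also drops with host cell toxicity which is not excluded here; 0% = plate median of DMSO wells and 100% = zero luminescence signal; higher percent means less beta-gal luminescence so fewer parasites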
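System – NIH/3T3 host cells with β-galactosidase reporter T. cruzi · Doses – single 50 nL compound addition per well in DMSO · Reagent – 5000 T. cruzi trypomastigotes/well · Medium – Low-serum DMEM with 2% FBS · Timing – ≥90 h infection period, 3 h prior cell attachment · Evaluation – parasite load inhibition, % · Technique – GalScreen luminescence, 60 min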
UPR CHOP act: apoptotic UPR (CHOP) activation | 330,000 tested, 0.34% active | CHO-CHOP luciferase reporter, luminescence; percent of tunicamycin response over DMSO baseline | AID 449763 | activation, % at 10 µM;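 active = at 10 µM dose, activation of 40% or more, normalized to positive control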;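 note: 100% = tunicamycin at 10 µg/mL and 0% = DMSO alone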
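System: CHO CHOP reporter cells. Amount: 500 cells per well. Buffer or medium: F12 medium, 10% FBS. Compound dosing: one dose, 10 µM in 0.5% DMSO. Incubation: 6 h compound exposure at 37 °C after overnight seeding. Technique: Steady-Glo luciferase luminescence. Benchmarks: tunicamycin and DMSO controls.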
Mdm2-MdmX inh: disrupts the human Mdm2-MdmX interaction; 330,000 tested, 3% active; inhibition, % at 8 µM; O15151+Q00987; AID 485346; SaOS-2 split-luciferase Mdm2/MdmX complementation, luminescence;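 active = inhibition of at least 50% at 8 µM in the primary screen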
Target sequence (O15151 whole entry, looked up): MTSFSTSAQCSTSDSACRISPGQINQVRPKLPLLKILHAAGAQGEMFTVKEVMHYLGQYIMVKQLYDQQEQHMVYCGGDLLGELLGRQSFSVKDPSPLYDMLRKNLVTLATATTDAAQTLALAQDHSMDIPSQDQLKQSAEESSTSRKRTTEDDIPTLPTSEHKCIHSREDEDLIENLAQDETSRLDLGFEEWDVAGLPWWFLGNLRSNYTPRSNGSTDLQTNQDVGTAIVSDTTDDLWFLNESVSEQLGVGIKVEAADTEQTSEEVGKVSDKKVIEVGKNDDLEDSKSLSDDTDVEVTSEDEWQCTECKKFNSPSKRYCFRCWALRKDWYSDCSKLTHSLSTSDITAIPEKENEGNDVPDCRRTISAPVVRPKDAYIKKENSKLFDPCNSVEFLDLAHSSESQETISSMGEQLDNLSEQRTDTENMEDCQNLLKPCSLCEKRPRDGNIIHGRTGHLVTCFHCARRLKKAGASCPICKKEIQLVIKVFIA
Target sequence (Q00987 whole entry, looked up): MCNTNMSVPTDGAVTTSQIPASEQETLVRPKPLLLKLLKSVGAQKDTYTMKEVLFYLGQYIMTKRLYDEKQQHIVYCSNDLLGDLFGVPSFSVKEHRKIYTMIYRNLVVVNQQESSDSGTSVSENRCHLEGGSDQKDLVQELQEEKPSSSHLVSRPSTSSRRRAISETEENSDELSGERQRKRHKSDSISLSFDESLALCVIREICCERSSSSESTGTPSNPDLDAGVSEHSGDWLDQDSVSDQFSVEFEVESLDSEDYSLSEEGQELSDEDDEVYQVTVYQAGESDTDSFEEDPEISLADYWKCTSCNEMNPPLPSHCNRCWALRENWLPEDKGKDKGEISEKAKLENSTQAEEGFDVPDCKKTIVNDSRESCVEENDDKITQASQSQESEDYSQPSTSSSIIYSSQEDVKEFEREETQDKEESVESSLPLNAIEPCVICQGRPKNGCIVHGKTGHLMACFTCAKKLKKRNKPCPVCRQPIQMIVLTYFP
Beta apoptosis: blocks beta cell apoptosis; INS-1E cytokine-induced death, ATP luminescence, 48 h; percent of positive-control rescue, neutral wells zero; protection from apoptosis, % (concentration not given with the values); 300,000 tested, 0.8% active; AID 435005;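 active = Every replicate reaches about 75%, or at least half do and their mean reaches it too, limit read from the data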;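 note: 0% = cytokine-treated negative control wells and 100% = positive control rescue; higher means more ATP so stronger rescue from cytokine killing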
CSC inhib: blocks cancer stem cells | cancer stem cell-like cells viability, luminescence | inhibition, % at 7.5 µM | 300,000 tested, 1.1% active | AID 2717; in the data active = inhibition above about 75%; tested in HMLE shEcad cells
UPR XBP1 act: adaptive UPR (XBP1) activation; CHO-XBP1 luciferase reporter, IRE1-XBP1 UPR activation, luminescence; percent of tunicamycin response, DMSO as zero; activation, % at 20 µM; 330,000 tested, 0.33% active;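 active = versus positive control, 20 µM dose yields 30% or more activation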;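 note: 100% = tunicamycin at 10 µg/mL and 0% = DMSO only wells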
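incubation = overnight seeding at 37 °C, 6 h compound treatment at 37 °C | assay system = CHO-XBP1 cells stably carrying IRE1-XBP1-driven luciferase reporter | input = 1000 cells per well | detection = luciferase luminescence | dosing = single point, 20 µM final compound, 1% DMSO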
Mdm2-MdmX conf: confirmation of human Mdm2/MdmX interaction inhibitors | Mdm2-MdmX binding, luminescent assay | shares compounds with Mdm2-MdmX inh | 10,000 tested, 55% active | inhibition, % at 8 µM; in the data active = inhibition above about 40%
FLuc counter: counter-screen for Mdm2/MdmX inhibitors: full-length luciferase. inhibition, % at 8 µM. 6,200 tested, 77% active. shares compounds with Mdm2-MdmX inh. SaOS-2 full-length luciferase counterscreen, luminescence;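 active = mean inhibition at 8 µM reaching about 37%, which flags the compound as non-specific, limit read from the data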;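 note: p53-null SaOS-2 cells with luciferase driven by a doxycycline-inducible promoter; compound on cells about two nights before reading with doxycycline added after day one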
* = called active by the depositor; . = no result shown.

SMILES	T cruzi repl	UPR CHOP act	Mdm2-MdmX inh	Beta apoptosis	CSC inhib	UPR XBP1 act	Mdm2-MdmX conf	FLuc counter
CC1=Nc2cc(C(=O)NCCN3CCOCC3)ccc2Sc2c(C)ccc(C)c21	-1	2	64*	1	42	-3	52*	47*
COc1ccc(C(=O)c2ccccc2Cl)cc1	-4	0	15	.	7	-6	.	.
Cc1cccc(N=C2NN=C(c3ccc4c(c3)OCCO4)CS2)c1	-3	2	-55	5	4	-6	.	.
COc1cccc(C(=O)C2=NN(C(C)=O)CC2c2ccco2)c1 (stereo not drawn)	-5	-1	-12	-9	-8	-1	.	.
S=C(NCCCN1CCOCC1)N1CCN(c2nc(-c3ccccc3)cs2)CC1	7	0	20	6	41	-3	.	.
Cc1ccc(S(=O)(=O)NCCS(=O)(=O)N2CCN(c3ccccc3)CC2)cc1	9	0	-5	2	-6	-5	.	.
Cc1cc(C)c2nc(N(CCCN(C)C)C(=O)C3=COCCO3)sc2c1	52	3	42	.	5	5	.	.
Cc1cccc(C)c1NC(=O)COC(=O)c1cccc2c1C(=O)c1ccccc1C2=O	10	1	59*	1	13	1	35	77*
O=C(O)c1ccc(Cl)cc1Nc1nc2cc(Cl)ccc2o1	0	.	.	-4	-9	.	.	.
COc1ccc(CCNC(=O)c2ccc3c(c2)N(Cc2ccccc2)CCS3)cc1OC	12	1	60*	-4	23	-7	16	.
Cc1ccc(C)c(CN2CCC(CNC(=O)Nc3ccc(F)c(Cl)c3)CC2)c1	47	0	69*	14	18	1	33	56*
CC1=CC(=Nc2c(C)n(C)n(-c3ccccc3)c2=O)C=CC1=O	-4	5	69*	4	10	1	8	.
CCCC(=O)N(c1ccc2oc(C)c(C(C)=O)c2c1)S(=O)(=O)c1ccc(C)c([N+](=O)[O-])c1	-38	-2	29	-12	7	1	.	.
Cc1ccccc1NS(=O)(=O)c1ccc2oc(=O)ccc2c1	1	-1	29	4	-19	-4	.	.
Cn1c(=O)c2c(SCC(=O)Nc3ccccc3F)nc(C3CC3)nc2n(C)c1=O	-14	0	79*	-2	-8	7	17	.
N#Cc1cc([N+](=O)[O-])ccc1Oc1cccc(/C=N/NC(=O)c2cccc(Cl)c2)c1	68*	-2	62*	5	36	-1	22	.
Nc1ccc(C(=O)OCC(=O)NC(=O)c2ccccc2)cc1[N+](=O)[O-]	2	0	7	0	-13	0	.	.
Cc1cccc(C(=O)N[C@H](C(=O)Nc2nc3ccccc3[nH]2)C(C)C)c1	12	-1	73*	26	69	14	68*	100*
CN(C)CCCN(C(=O)c1ccc2c(c1)CCCC2)c1nc2ccc(Cl)cc2s1	45	6	54*	17	-5	7	19	.
N/C(=N\OC(=O)/C=C/c1ccccc1)c1ccccc1	28	0	-39	1	2	-2	.	.
CCOC(=O)c1c(C)n(-c2ccc(OC)cc2)c2ccc(O)c(CN(C)C)c12	31	4	64*	10	11	-1	44*	54*
CCNC(=S)N/N=C1\C(=O)c2cccc3cccc1c23	23	2	24	10	-5	0	.	.
CCc1cc2c(=O)n(Cc3ccco3)c(SCc3c(C)noc3C)nc2s1	26	1	72*	5	59	1	66*	48*
COCCNC(=O)NC(=O)CSc1nc(C)c(C)c(C)n1	0	1	12	-4	-9	-2	.	.
CCOC(=O)C1=C(N)n2c(s/c(=C\c3cccs3)c2=O)=C(C(=O)OCC)C1c1cccs1 (stereo not drawn)	-1	2	62*	12	56	7	50*	79*
SMILES	T cruzi repl	UPR CHOP act	Mdm2-MdmX inh	Beta apoptosis	CSC inhib	UPR XBP1 act	Mdm2-MdmX conf	FLuc counter
COCc1cc(CN2CCN(CCc3ccccc3)C(CCO)C2)ccc1OC (stereo not drawn)	4	0	6	.	-1	0	.	.
CSc1nc(C)cc(OCCNS(=O)(=O)c2cc(C)ccc2C)n1	-9	-2	27	-9	.	-4	.	.
O=C(Nc1ccccc1C(=O)O)c1cccc(N2C(=O)c3ccccc3C2=O)c1	-9	0	20	4	-10	-1	.	.
CCOc1ccc(CCNC(=O)Cn2ncn3nc(-c4ccc(OC)cc4)cc3c2=O)cc1	-9	11	28	7	4	11	.	.
Cc1cc2nc(-c3ccc(SCC(=O)Nc4ccc(S(=O)(=O)N5CCCC5)cc4)nc3)[nH]c2cc1C	10	1	69*	8	22	1	-8	.
FC(F)(F)c1cc(CCN2CCNC[C@@H]2CC2CCCCC2)cc(C(F)(F)F)c1	.	28	100*	3	.	-8	19	.
Cc1cc(OCCn2cnc3ccccc3c2=O)ccc1[N+](=O)[O-]	4	1	0	7	-5	-1	.	.
O=C(C1=C(c2ccccc2)C(=O)c2ccccc2C1=O)c1ccccc1	50	.	.	.	.	.	.	.
C[C@]12c3[nH]c4cc(-c5ccco5)ccc4c3CCN1C(=O)[C@@H](CC(=O)NCC13CC4CC(CC(C4)C1)C3)C[C@@H]2C(=O)N1CCOCC1	.	11	85*	.	.	14	16	.
O=C(N/N=C/c1c[nH]c2ccccc12)c1cc(-c2ccc3ccccc3c2)n[nH]1	-35	2	54*	19	68	10	52*	87*
Cc1occc1C(=O)O/N=C(\N)c1ccccc1	6	-2	72*	42	21	-6	-2	.
COc1ccc(Cl)cc1NC(=O)Cn1cccc1	-16	1	-18	-7	-1	2	.	.
O=c1cc(-c2c(F)c(F)c(F)c(F)c2F)oc2ccccc12	-11	3	96*	5	27	5	10	.
CC(C)n1c(SCC(=O)Nc2nc3c(s2)CCCC3)nc2c1c(=O)n(C)c(=O)n2C	-20	-3	60*	8	12	3	36	40*
Cc1oc(-c2ccc(Cl)cc2)nc1CN1CCC(C(=O)NCCCN2CCCC2=O)CC1	-7	-2	21	0	10	0	.	.
Cn1nc(C(=O)Nc2cccc(S(=O)(=O)N3CCCCC3)c2)c2ccccc2c1=O	.	2	63*	.	.	2	53*	83*
CCOC(=O)c1c(C)n(-c2ccc(C)cc2)c2c(C(C(C)=O)C(=O)O)c(Br)c(O)c(O)c12 (stereo not drawn)	9	-1	14	0	17	-4	.	.
c1nc(NCc2ccc3c(c2)OCO3)c2cc(-c3ccoc3)ccc2n1	.	2	81*	-10	-5	2	75*	51*

Screening data (PubChem BioAssay)
